Source: article PMC3857970 (European journal of medicinal chemistry, 2012)
Read-outs that look alike come from different tables or passages of the source.

Key:
recombinant human ALR2 = recombinant human ALR2 (Homo sapiens, UniProt P15121); assay: ALR2 inhibition assay; format: biochemical; details: for enhancement of ALR2 inhibitory activity: Michael adducts from N-benzyl / phenyl indoles
[1] = tested on: human red blood cells (RBC); assay: Sorbitol accumulation in RBC under high glucose conditions; format: cell-based; details: ex vivo high glucose conditions
Outline: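 Fasted healthy male donors' heparinised blood; RBC washed three times in isotonic saline at 4 °C, resuspended in Krebs-Ringer bicarbonate pH 7.4 (5% CO2). Duplicates incubated 3 h, 37 °C, 5% CO2, with 5.5 or 55 mM glucose, with test compound at 1.4–20 µM. Cells homogenised in 0.8 M perchloric acid, spun, supernatant adjusted to pH 3.5 with K2CO3; sorbitol measured fluorometrically.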

[2] = average of four experimental values

| IC50 (recombinant human ALR2) [µM] | SMILES | further results |
| --- | --- | --- |
| > 500 | COc1cc(/C=C/C(=O)N2CCC=C(C(O)c3ccc([N+](=O)[O-])cc3)C2=O)cc(OC)c1OC (stereo not drawn) [Compound 32d, (E)-3-(Hydroxy(4-nitrophenyl)methyl)-1-(3-(3,4,5-trimethoxyphenyl)acryloyl)-5,6-dihydropyridin-2(1H)-one] |  |
| > 500 | COc1cc(/C=C/C(=O)N2CCC=C(C(O)c3ccc4ccccc4c3)C2=O)cc(OC)c1OC (stereo not drawn) [Compound 32h, (E)-3-(Hydroxy(naphthalen-2-yl)methyl)-1-(3-(3,4,5-trimethoxyphenyl)acryloyl)-5,6-dihydropyridin-2(1H)-one] |  |
| > 500 | COc1cc(/C=C/C(=O)N2CCC=C(C(O)c3ccccc3[N+](=O)[O-])C2=O)cc(OC)c1OC (stereo not drawn) [Compound 32c, (E)-3-(Hydroxy(2-nitrophenyl)methyl)-1-(3-(3,4,5-trimethoxyphenyl)acryloyl)-5,6-dihydropyridin-2(1H)-one] |  |
| > 500 | COc1cc(/C=C/C(=O)N2CCC=C(C(O)c3ccccc3)C2=O)cc(OC)c1OC (stereo not drawn) [Compound 32j, (E)-3-(Hydroxy(phenyl)methyl)-1-(3-(3,4,5-trimethoxyphenyl)acryloyl)-5,6-dihydropyridin-2(1H)-one] |  |
| > 500 | COc1cc(/C=C/C(=O)N2CCC=C(C(O)c3ccccn3)C2=O)cc(OC)c1OC (stereo not drawn) [Compound 32f, (E)-3-(Hydroxy(pyridin-2-yl)methyl)-1-(3-(3,4,5-trimethoxyphenyl)acryloyl)-5,6-dihydropyridin-2(1H)-one] |  |
| > 500 | COc1cc(C(CC(=O)N2CCC(c3cn(C)c4ccccc34)CC2=O)c2cn(C)c3ccccc23)cc(OC)c1OC (stereo not drawn) [Compound 3b, 1-(3-(3,4,5-Trimethoxyphenyl)-3-(1-methyl-1H-indol-3-yl)propanoyl)-4-(1-methyl-1H-indol-3-yl)piperidin-2-one] |  |
| > 500 | COc1cc(/C=C/C(=O)N2CCC=C(C(O)c3ccc(C#N)cc3)C2=O)cc(OC)c1OC (stereo not drawn) [Compound 32e, (E)-4-(Hydroxy(2-oxo-1-(3-(3,4,5-trimethoxyphenyl)acryloyl)-1,2,5,6-tetrahydropyridin-3-yl)methyl)benzonitrile] |  |
| 80 | COc1cc(C(CC(=O)N2CCC(c3c[nH]c4ccccc34)CC2=O)c2c[nH]c3ccccc23)cc(OC)c1OC (stereo not drawn) [Compound 3a, 1-(3-(1H-Indol-3-yl)-3-(3,4,5-trimethoxyphenyl)propanoyl)-4-(1H-indol-3-yl)piperidin-2-one] |  |
| > 500 | COc1cc(/C=C/C(=O)N2CCC=C(C(O)c3ccc(F)cc3)C2=O)cc(OC)c1OC (stereo not drawn) [Compound 32b, (E)-3-((4-Fluorophenyl)(hydroxy)methyl)-1-(3-(3,4,5-trimethoxyphenyl)acryloyl)-5,6-dihydropyridin-2(1H)-one] |  |
| > 500 | COc1cc(C(CC(=O)N2CCC(c3c[nH]c4ccc(I)cc34)CC2=O)c2c[nH]c3ccc(I)cc23)cc(OC)c1OC (stereo not drawn) [Compound 3f, 1-(3-(5-Iodo-1H-indol-3-yl)-3-(3,4,5-trimethoxyphenyl)propanoyl)-4-(5-iodo-1H-indol-3-yl)piperidin-2-one] |  |
| > 500 | COc1cc(/C=C/C(=O)N2CCC=C(C(O)c3ccc(C)cc3)C2=O)cc(OC)c1OC (stereo not drawn) [Compound 32i, (E)-3-(Hydroxy(p-tolyl)methyl)-1-(3-(3,4,5-trimethoxyphenyl)acryloyl)-5,6-dihydropyridin-2(1H)-one] |  |

Further lines, the molecule ahead of its results:

| SMILES | IC50 (recombinant human ALR2) [µM] | further results |
| --- | --- | --- |
| O=C1C=CCCN1C(=O)C=Cc1ccccc1 [Compound 12, 1-Cinnamoyl-5,6-dihydropyridin-2(1H)-one] | > 500 |  |
| COC(=O)/C=C/c1cc(OC)c(OC)c(OC)c1 [Compound 5, (E)-Methyl 3-(3,4,5-trimethoxyphenyl)acrylate] | > 500 |  |
| COc1cc(C(CC(=O)N2CCC=CC2=O)c2c[nH]c3ccccc23)cc(OC)c1OC (stereo not drawn) [Compound 2a, 1-(3-(1H-Indol-3-yl)-3-(3,4,5-trimethoxyphenyl)propanoyl)-5,6-dihydropyridin-2(1H)-one] | > 500 |  |
| O=C1C=CCCN1C(=O)/C=C/c1cccc(C(F)(F)F)c1 [Compound 13, (E)-1-(3-(3-(Trifluoromethyl)phenyl)acryloyl)-5,6-dihydropyridin] | 400 |  |
| O=C1C=CCCN1C(=O)/C=C/c1ccc2ccccc2c1 [Compound 18, (E)-1-(3-(Naphthalen-2-yl)acryloyl)-5,6-dihydropyridin-2(1H)-one] | 350 |  |
| COc1cc(/C=C/C(=O)N2CCC=CC2=O)cc(OC)c1OC [Compound 1, 5,6-Dihydro-1-((E)-3-(3,4,5-trimethoxyphenyl)acryloyl) pyridin-2(1H)-one] |  | ALR2 inhibitory activity (in words) (recombinant human ALR2): moderate activity |
| COc1ccc2[nH]cc(C(CC(=O)N3CCC=CC3=O)c3cc(OC)c(OC)c(OC)c3)c2c1 (stereo not drawn) [Compound 2j, 1-(3-(5-Methoxy-1H-indol-3-yl)-3-(3,4,5-trimethoxyphenyl)propanoyl)-5,6-dihydropyridin-2(1H)-one] |  | effect on sorbitol accumulation (in words) [1]: inhibited the sorbitol accumulation |
| COc1cc(/C=C/C(=O)N2CCCCC2)cc(OC)c1OC [Compound 33, (E)-1-(Piperidin-1-yl)-3-(3,4,5-trimethoxyphenyl) prop-2-en-1-one] | > 500 |  |
| COc1cc(C(CC(=O)N2CCC=CC2=O)c2c[nH]c3ccc(I)cc23)cc(OC)c1OC (stereo not drawn) [Compound 2f, 1-(3-(5-Iodo-1H-indol-3-yl)-3-(3,4,5-trimethoxyphenyl)propanoyl)-5,6-dihydropyridin-2(1H)-one] | > 500 |  |
| O=C1C=CCCN1C(=O)/C=C/c1cccc(Oc2ccccc2)c1 [Compound 20, (E)-1-(3-(3-Phenoxyphenyl)acryloyl)-5,6-dihydropyridin-2(1H)-one] | > 500 |  |
| O=C1C=CCCN1C(=O)/C=C/C=C/c1ccc2c(c1)OCO2 [Compound 30, 1-((2E,4E)-5-(Benzo[d][1,3]dioxol-5-yl)penta-2,4-dienoyl)-5,6-dihydropyridin-2(1H)-one] | 500 |  |
| COc1cc(/C=C/C(=O)n2c(=O)oc3ccccc32)cc(OC)c1OC [Compound 35, (E)-3-(3-(3,4,5-Trimethoxyphenyl)acryloyl)benzo[d]oxazol-2(3H)-one] | > 500 |  |
| COc1cc(C(CC(=O)N2CCC=CC2=O)c2cn(C)c3ccccc23)cc(OC)c1OC (stereo not drawn) [Compound 2b, 1-(3-(3,4,5-Trimethoxyphenyl)-3-(1-methyl-1H-indol-3-yl)propanoyl)-5,6-dihydropyridin-2(1H)-one] | 100 |  |
| COc1cc(/C=C/C(=O)N2CCC=C(C(O)c3cccs3)C2=O)cc(OC)c1OC (stereo not drawn) [Compound 32g, (E)-3-(Hydroxy(thiophen-2-yl)methyl)-1-(3-(3,4,5-trimethoxyphenyl)acryloyl)-5,6-dihydropyridin-2(1H)-one] |  | IC50 (recombinant human ALR2; [2]): > 500 µM |
| COc1cc(C(CC(=O)O)c2c(C)[nH]c3ccccc23)cc(OC)c1OC (stereo not drawn) [Compound 4, 3-(3,4,5-Trimethoxyphenyl)-3-(2-methyl-1H-indol-3-yl) propanoic acid] | 72 |  |
| COc1cc(/C=C/C(=O)N2CCCC2=O)cc(OC)c1OC [Compound 34, (E)-1-(3-(3,4,5-Trimethoxyphenyl)acryloyl)pyrrolidin-2-one] | > 500 |  |
| O=C1C=CCCN1C(=O)/C=C/c1ccc2c(c1)OCO2 [Compound 16, (E)-1-(3-(Benzo[d][1,3]dioxol-5-yl)acryloyl)-5,6-dihydropyridin-2(1H)-one] | > 500 |  |
| O=C1C=CCCN1C(=O)/C=C/c1ccc(Br)cc1 [Compound 15, (E)-1-(3-(4-Bromophenyl)acryloyl)-5,6-dihydropyridin-2(1H)-one] |  | IC50 (recombinant human ALR2; [2]): 350 µM |
| COc1cc(C(CC(=O)N2CCC(c3c(-c4ccccc4)[nH]c4ccccc34)CC2=O)c2c(-c3ccccc3)[nH]c3ccccc23)cc(OC)c1OC (stereo not drawn) [Compound 3e, 1-(3-(3,4,5-Trimethoxyphenyl)-3-(2-phenyl-1H-indol-3-yl)propanoyl)-4-(2-phenyl-1H-indol-3-yl)piperidin-2-one] |  | enhancement of ALR2 inhibitory activity (recombinant human ALR2): 40 folds; effect on sorbitol accumulation (in words) [1]: inhibited the sorbitol accumulation |
| O=C1C=CCCN1C(=O)/C=C/c1ccc(Cl)cc1 [Compound 17, (E)-1-(3-(4-Chlorophenyl)acryloyl)-5,6-dihydropyridin-2(1H)-one] | > 500 |  |
| O=C1C=CCCN1C(=O)/C=C/c1cccs1 [Compound 22, (E)-1-(3-(Thiophen-2-yl)acryloyl)-5,6-dihydropyridin-2(1H)-one] | > 500 |  |
| COc1cc(C(CC(=O)N2CCC(c3cn(Cc4ccccc4)c4ccccc34)CC2=O)c2cn(Cc3ccccc3)c3ccccc23)cc(OC)c1OC (stereo not drawn) [Compound 3c, 1-(3-(1-Benzyl-1H-indol-3-yl)-3-(3,4,5-trimethoxyphenyl)propanoyl)-4-(1-benzyl-1H-indol-3-yl)piperidin-2-one] |  | enhancement of ALR2 inhibitory activity (recombinant human ALR2): 40 folds; effect on sorbitol accumulation (in words) [1]: inhibited the sorbitol accumulation |
| COc1ccc(OC)c(/C=C/C(=O)N2CCC=CC2=O)c1 [Compound 14, (E)-1-(3-(2,5-Dimethoxyphenyl)acryloyl)-5,6-dihydropyridin-2(1H)-one] | > 500 |  |
